In ChEMBL document CHEMBL1158473, “Aromatic 2-(thio)ureidocarboxylic acids as a new family of modulators of multidrug resistance-associated protein 1: synthesis, biological evaluation, and structure-activity relationships” (J Med Chem, 2009):
Activity calls are given as the source filed them. The rule behind the calls is not given here.

Tests used:
[1] = molecular target: T1, Multidrug resistance-associated protein 1 (Homo sapiens, UniProt P33527); test: Inhibition of MRP1-mediated calcein AM transport expressed in multidrug resistant human 2008 cells assessed as calcein AM accumulation at 100 uM by fluorescence assay in presence of p-gp and BCRP inhibitor XR9577; format: cell-based; conditions: human, 2008, 100 µM
2008 [2] = test: Cytotoxicity against human 2008 cells after 72 hrs by MTT assay; conditions: Homo sapiens, 2008, 72 h
[3] = molecular target: T1, Multidrug resistance-associated protein 1; test: Inhibition of MRP1 expressed in multidrug resistant human 2008 cells assessed as calcein AM accumulation by fluorescence assay in presence of p-gp and BCRP inhibitor XR9577; format: cell-based
Procedure, shortened: (§1)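 Transfected 2008 MRP1 cells run beside 2008 WT cells, 21000 cells per well in Krebs-HEPES buffer. Cobalt sulfate was added to quench extracellular calcein, plus XR9577 to block P-gp. After 30 min preincubation with compound, calcein AM (final 0.5 μM) was added and fluorescence followed 30 min. Slopes were normalized and fitted by a four-parameter logistic; indomethacin (0.316–178 μM) was included.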

[4] = molecular target: T2, Broad substrate specificity ATP-binding cassette transporter ABCG2 (Homo sapiens, UniProt Q9UNQ0); test: Inhibition of BCRP expressed in MCF7 MX cells by Hoechst 33342 staining; format: cell-based
T2 sequence (Q9UNQ0 whole entry): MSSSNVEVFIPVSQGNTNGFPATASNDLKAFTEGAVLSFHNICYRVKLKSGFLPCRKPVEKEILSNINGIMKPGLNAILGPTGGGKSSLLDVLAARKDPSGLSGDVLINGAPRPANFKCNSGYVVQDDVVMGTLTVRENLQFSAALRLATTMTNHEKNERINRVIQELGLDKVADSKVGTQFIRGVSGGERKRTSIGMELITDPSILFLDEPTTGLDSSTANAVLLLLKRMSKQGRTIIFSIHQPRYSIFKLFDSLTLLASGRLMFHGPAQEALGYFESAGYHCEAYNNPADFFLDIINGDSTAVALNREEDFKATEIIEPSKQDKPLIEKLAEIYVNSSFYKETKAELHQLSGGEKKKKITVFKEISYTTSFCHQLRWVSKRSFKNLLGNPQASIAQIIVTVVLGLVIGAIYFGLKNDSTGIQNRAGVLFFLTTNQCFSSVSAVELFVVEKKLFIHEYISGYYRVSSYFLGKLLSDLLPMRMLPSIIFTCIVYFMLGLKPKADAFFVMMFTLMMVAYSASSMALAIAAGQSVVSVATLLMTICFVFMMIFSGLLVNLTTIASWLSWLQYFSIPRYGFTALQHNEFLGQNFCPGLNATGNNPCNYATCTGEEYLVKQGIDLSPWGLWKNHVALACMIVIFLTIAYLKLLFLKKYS
Procedure, shortened: (§2)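 MCF-7 MX cells, with parental MCF-7 alongside, in RPMI 1640 plus 10% FCS. Cells washed in Krebs-HEPES, about 20000 per well, preincubated with compound 30 min at 37 °C, 5% CO2. Hoechst 33342 added and fluorescence (ex 355/em 460 nm) read every 120 s up to 2400 s at 37 °C. Background-subtracted slopes were fitted; XR9577 10 μM served as positive control.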

2008 [5] = test: Potentiation of daunorubicin-induced cytotoxic activity against MRP1-expressing human 2008 cells at 31.6 uM after 72 hrs by MTT assay; format: functional, cell-based
Procedure, shortened: (§3)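 2008 MRP1 cells given a fixed 31.6 μM modulator together with vinblastine or daunorubicin at 0.1 nM–100 μM. Cytostatic alone was tested on 2008 MRP1 and WT cells as control; indomethacin 31.6 μM served as positive control. After 72 h, viability was read by MTT.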

2008 [6] = test: Potentiation of vinblastine-induced cytotoxic activity against MRP1-expressing human 2008 cells at 31.6 uM after 72 hrs by MTT assay; format: functional, cell-based; procedure, shortened: as §3
BCRP (ABCG2) = molecular target: T3, BCRP (ABCG2) (Homo sapiens, UniProt Q9UNQ0); test: Inhibition of BCRP expressed in human MCF7 MX cells at 31.6 uM by Hoechst 33342 staining relative to 10 uM XR9577; format: cell-based; conditions: MCF7 MX cells expressing BCRP, probe Hoechst 33342; procedure, shortened: as §2
T3 sequence (Q9UNQ0 whole entry): T2 sequence (Q9UNQ0 whole entry)

[7] = molecular target: T1, Multidrug resistance-associated protein 1; test: Inhibition of MRP1; procedure, shortened: as §1
A2780 ADR [8] = test: Inhibition of P-gp expressed in human A2780/ADR cells assessed as calcein AM accumulation a 100 uM by fluorescence assay; format: cell-based
Procedure, shortened: (§4)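 P-gp-overexpressing A2780/ADR cells, with wild-type A2780 alongside. Calcein AM accumulation run as in the MRP1 assay (30 min preincubation, final 0.5 μM calcein AM, 30 min reading) but without cobalt or XR9577. XR9577 10 μM served as positive control.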

A2780 ADR [9] = test: Inhibition of P-gp expressed in human A2780/ADR cells assessed as calcein AM accumulation a 31.6 uM by fluorescence assay; format: cell-based; procedure, shortened: as §4
2008 [10] = test: Cytotoxicity against human 2008 cells after 24 hrs by MTT assay; format: cell-based; conditions: Homo sapiens, 2008, 24 h

T1 sequence (P33527 whole entry): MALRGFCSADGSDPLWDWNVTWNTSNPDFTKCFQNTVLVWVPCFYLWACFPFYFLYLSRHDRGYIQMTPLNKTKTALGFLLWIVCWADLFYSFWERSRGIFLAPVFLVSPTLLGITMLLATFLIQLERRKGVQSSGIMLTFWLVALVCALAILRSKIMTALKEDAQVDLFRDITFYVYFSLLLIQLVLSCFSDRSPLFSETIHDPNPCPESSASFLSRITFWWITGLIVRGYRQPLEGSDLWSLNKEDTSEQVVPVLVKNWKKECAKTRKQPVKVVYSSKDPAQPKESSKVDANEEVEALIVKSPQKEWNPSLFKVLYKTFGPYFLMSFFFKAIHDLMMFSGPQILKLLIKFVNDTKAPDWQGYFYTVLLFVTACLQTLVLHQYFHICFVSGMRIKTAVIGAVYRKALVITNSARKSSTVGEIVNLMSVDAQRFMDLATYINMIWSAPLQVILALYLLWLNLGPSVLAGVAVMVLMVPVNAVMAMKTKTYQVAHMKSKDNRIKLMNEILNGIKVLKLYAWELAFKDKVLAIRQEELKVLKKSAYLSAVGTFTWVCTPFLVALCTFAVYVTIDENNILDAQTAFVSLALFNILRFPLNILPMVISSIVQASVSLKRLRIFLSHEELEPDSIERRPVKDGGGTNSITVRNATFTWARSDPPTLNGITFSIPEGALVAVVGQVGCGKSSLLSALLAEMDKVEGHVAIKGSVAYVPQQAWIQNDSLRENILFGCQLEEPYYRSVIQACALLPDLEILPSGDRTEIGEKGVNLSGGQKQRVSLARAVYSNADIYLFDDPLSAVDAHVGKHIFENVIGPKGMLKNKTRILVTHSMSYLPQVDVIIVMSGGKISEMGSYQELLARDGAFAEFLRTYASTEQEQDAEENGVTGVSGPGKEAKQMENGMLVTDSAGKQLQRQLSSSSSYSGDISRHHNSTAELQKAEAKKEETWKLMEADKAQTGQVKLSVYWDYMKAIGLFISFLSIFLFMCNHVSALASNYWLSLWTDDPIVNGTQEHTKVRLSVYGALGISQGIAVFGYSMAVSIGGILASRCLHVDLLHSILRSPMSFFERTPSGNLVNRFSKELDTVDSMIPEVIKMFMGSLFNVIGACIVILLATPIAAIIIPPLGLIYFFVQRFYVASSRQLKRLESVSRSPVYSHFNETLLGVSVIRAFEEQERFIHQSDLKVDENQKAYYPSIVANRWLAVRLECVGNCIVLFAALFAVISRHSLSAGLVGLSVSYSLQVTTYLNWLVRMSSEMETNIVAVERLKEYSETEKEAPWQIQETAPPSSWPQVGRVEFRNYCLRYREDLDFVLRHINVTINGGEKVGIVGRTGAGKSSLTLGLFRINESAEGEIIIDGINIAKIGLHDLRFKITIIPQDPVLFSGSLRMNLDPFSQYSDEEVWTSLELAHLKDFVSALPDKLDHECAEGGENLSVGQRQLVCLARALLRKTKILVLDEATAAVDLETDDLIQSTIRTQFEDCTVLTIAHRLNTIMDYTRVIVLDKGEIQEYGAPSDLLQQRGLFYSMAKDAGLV

| Structure (SMILES) | inhibition (INH) [1] | IC50 2008 [2] | IC50 [3] | also measured |
| --- | --- | --- | --- | --- |
| CN1CCN(C(=S)Nc2sc3c(c2C(=O)O)CCCC3)CC1 | Not Active | – | – | – |
| CN(CCc1ccccc1)C(=O)Nc1ccccc1C(=O)O | Not Active | – | – | – |
| CCN(CC)C(=S)Nc1sc2c(c1C(=O)O)C(C)CCC2 (racemic) | – | > 100 µM | 4.06 µM | IC50 [4]: 9.1 µM |
| Cc1ccc(NC(=O)N(C)Cc2ccccc2)c(C(=O)O)c1 | Not Active | – | – | – |
| Cc1ccc(NC(=O)N(C)CCc2ccccc2)c(C(=O)O)c1 | Not Active | – | – | – |
| CN(C(=S)Nc1sccc1C(=O)O)C1CCCCC1 | – | > 100 µM | 4.51 µM | IC50 [4]: 10.2 µM; Activity 2008 [5]: inactive; Activity 2008 [6]: inactive |
| Cc1sc(NC(=S)N2CCOCC2)c(C(=O)O)c1C | – | – | 18.3 µM | – |
| CCN(CC)C(=S)Nc1sc2c(c1C(=O)O)CCC2 | – | > 100 µM | 2.56 µM | inhibition at 31.6 µM (BCRP (ABCG2)): 25% |
| CN(Cc1ccccc1)C(=S)Nc1ccccc1C(=O)O | – | – | 29.1 µM | – |
| O=C(O)c1c(NC(=S)N2CCOCC2)sc2ccccc12 | Not Active | – | – | – |
| CN(C(=S)Nc1ccccc1C(=O)O)C1CCCCC1 | – | > 100 µM | – | inhibition at 31.6 µM (BCRP (ABCG2)): < 20% |
| COc1cc(C2Oc3cc(-c4oc5cc(O)cc(O)c5c(=O)c4O)ccc3OC2CO)ccc1O (stereo not given) [DEHYDROSILYLBIN] | – | – | – | IC50 [7]: 1100 nM |
| CN(C(=S)Nc1ccccc1C(=O)O)c1ccccc1 | – | – | 198 µM | – |
| CCN(CC)C(=S)Nc1sc(C(N)=O)c(C)c1C(=O)O | – | – | > 100 µM | – |
| O=C(O)c1c(NC(=S)N2CCOCC2)sc2c1CCCC2 | Not Active | – | – | – |
| CCN(CC)C(=O)Nc1sc2c(c1C(=O)O)CCCC2 | – | > 100 µM | – | inhibition at 31.6 µM (BCRP (ABCG2)): 25% |
| CCN(CC)C(=O)Nc1ccccc1C(=O)O | – | – | 26.4 µM | – |
| O=C(O)c1c(NC(=O)N2CCOCC2)sc2c1CCCC2 | Not Active | – | – | – |
| O=C(O)c1ccccc1NC(=S)N1CCNCC1 | – | – | 20.7 µM | – |
| Cc1sc(NC(=S)N(C)C2CCCCC2)c(C(=O)O)c1C | – | > 100 µM | 4.19 µM | inhibition at 31.6 µM (BCRP (ABCG2)): 25% |
| COC(=O)CN(C)C(=O)Nc1ccccc1C(=O)O | Not Active | – | – | – |
| CCN(CC)C(=S)Nc1sc(C)c(C)c1C(=O)O | – | – | 20.4 µM | – |
| CN(C(=O)Nc1ccccc1C(=O)O)c1ccccc1 | Not Active | – | – | – |
| CCN(CC)C(=S)Nc1sc2c(c1C(=O)O)CCCCC2 | – | > 100 µM | 5.97 µM | inhibition at 31.6 µM (BCRP (ABCG2)): 25% |
| CN(CCc1ccccc1)C(=S)Nc1ccccc1C(=O)O | – | – | 24 µM | – |

| Structure (SMILES) | inhibition (INH) [1] | IC50 2008 [2] | IC50 [3] | also measured |
| --- | --- | --- | --- | --- |
| CN(C(=O)Nc1ccccc1C(=O)O)C1CCCCC1 | – | > 100 µM | – | inhibition at 31.6 µM (BCRP (ABCG2)): 25% |
| CCN(CC)C(=S)Nc1scc(C(C)C)c1C(=O)O | – | – | 14.5 µM | – |
| CCN(CC)C(=O)Nc1sc2c(c1C(=O)O)CCC2 | – | > 100 µM | – | inhibition at 31.6 µM (BCRP (ABCG2)): 25% |
| Cc1ccc(NC(=O)N(C)C2CCCCC2)c(C(=O)O)c1 | – | – | 22.8 µM | – |
| O=C(O)c1ccccc1NC(=O)N1CCOCC1 | Not Active | – | – | – |
| CC(C)NC(=O)Nc1sc2c(c1C(=O)O)CCCC2 | Not Active | – | – | – |
| O=C(O)c1cc(-c2ccccc2)sc1NC(=S)N1CCOCC1 | – | – | 27.5 µM | – |
| CCN(CC)C(=S)Nc1ccccc1C(=O)O | – | – | 21.6 µM | – |
| CCN(CC)C(=S)Nc1sccc1C(=O)O | – | > 100 µM | 4.46 µM | inhibition at 31.6 µM (BCRP (ABCG2)): 25% |
| Cc1ccc(NC(=O)N2CCOCC2)c(C(=O)O)c1 | Not Active | – | – | – |
| CCN(CC)C(=S)Nc1sc2ccccc2c1C(=O)O | – | > 100 µM | 0.932 µM | IC50 [4]: 6.16 µM; Activity 2008 [5]: inactive; Activity 2008 [6]: inactive |
| CN(Cc1ccccc1)C(=O)Nc1ccccc1C(=O)O | – | – | 42.6 µM | – |
| Cc1ccc(NC(=O)N(C)c2ccccc2)c(C(=O)O)c1 | Not Active | – | – | – |
| O=C(O)c1ccccc1NC(=S)N1CCCC1 | – | – | 18.3 µM | – |
| CCN(CC)C(=S)Nc1sc2c(c1C(=O)O)CCCC2 | – | > 100 µM | 2.71 µM | inhibition at 31.6 µM (BCRP (ABCG2)): 25% |
| CCN(CC)C(=O)Nc1cc2ccccc2cc1C(=O)O | – | > 100 µM | – | – |
| CN(C)C(=S)Nc1sc2c(c1C(=O)O)CCCC2 | Not Active | – | – | – |
| O=C(O)c1ccccc1NC(=O)N1CCCC1 | – | – | 43.1 µM | – |
| O=C(O)c1ccccc1NC(=S)N1CCOCC1 | Not Active | – | – | – |
| O=C(O)c1c(-c2ccccc2)csc1NC(=S)N1CCOCC1 | Not Active | – | – | – |
| CCN(CC)C(=S)Nc1sc(-c2ccccc2)cc1C(=O)O | – | > 100 µM | 14.3 µM | inhibition (A2780 ADR [8]): 40%; inhibition (A2780 ADR [9]): 20% |
| Cc1cc(NC(=O)N2CCOCC2)c(C(=O)O)cc1C | – | – | 43.4 µM | – |
| CCN(CC)C(=S)Nc1ccsc1C(=O)O | – | – | 4.18 µM | inhibition at 31.6 µM (BCRP (ABCG2)): 25%; IC50 2008 [10]: > 100 µM |
| CN(C(=S)Nc1sc2ccccc2c1C(=O)O)C1CCCCC1 | – | > 100 µM | 1.23 µM | inhibition at 31.6 µM (BCRP (ABCG2)): 25% |
